Laboratory results: ChEMBL document CHEMBL3526116, “Toxicological evaluation of acyl glucuronides of nonsteroidal anti-inflammatory drugs using human embryonic kidney 293 cells stably expressing human UDP-glucuronosyltransferase and human hepatocytes” (Drug Metab Dispos, 2011)

Legend:
HEK293 [1] = test: Cytotoxicity against HEK293 cells expressing UGT1A4 assessed as decrease in cell viability at 1 mM measured at 24 hrs by MTT assay; assay type: ADME, cell-based; details: human, hek293, 24 h, 1000 µM
HEK293 [2] = test: Cytotoxicity against HEK293 cells expressing UGT assessed as decrease in cell viability at 1 mM measured up to 72 hrs by MTT assay; assay type: ADME, cell-based; details: human, hek293, 72 h, 1000 µM
Method in brief: (§1)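 Mock and UGT1A3/UGT1A4 stable HEK293 cells given drug for up to 72 h; viability measured by WST-8-based MTT assay.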

HEK293 [3] = test: Cytotoxicity against HEK293 cells expressing UGT1A3 assessed as decrease in cell viability at 1 mM measured at 24 hrs by MTT assay; assay type: ADME, cell-based; details: human, hek293, 24 h, 1000 µM
Hepatocyte [4] = test: Cytotoxicity against human hepatocytes assessed as decrease in cell viability by measuring intracellular ATP content at 1 mM measured at 6 hrs by CellTiter-Glo luminescent assay in absence of acyl glucuronidation inhibitor (-)-borneol; assay type: cell-based; details: 1000 µM
Method in brief: (§2)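 Human hepatocytes (pooled, cryopreserved), 2 × 10^4 cells/well on collagen in HCM with 0.5% FBS and 10 nM estradiol; 30-min preincubation ± 1 mM (-)-borneol, then drug 6 h. Intracellular ATP measured by CellTiter-Glo luminescence, percent of control cells. Triplicates, mean ± SD.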

HEK293 [5] = test: Cytotoxicity against HEK293 cells expressing UGT1A4 assessed as decrease in cell viability at 1 mM by MTT assay; assay type: ADME, cell-based; details: human, hek293, 1000 µM; TDE = time-dependent effect
HEK293 [6] = test: Cytotoxicity against HEK293 cells expressing UGT1A4 assessed as decrease in cell viability by measuring intracellular ATP content at 1 mM by CellTiter-Glo luminescent assay; assay type: ADME, cell-based; details: human, hek293, 1000 µM; TDE = time-dependent effect
Method in brief: (§3)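 UGT1A3 or UGT1A4 stable HEK293 cells, 2 x 10^4 cells/well in 0.1 mL DMEM with 0.5% FBS, drug for 6, 12 or 24 h. Viability from intracellular ATP via CellTiter-Glo luminescence, expressed as percent of control cells. Mean ± SD of triplicates.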

HEK293 [7] = test: Cytotoxicity against mock transfected HEK293 cells assessed as decrease in cell viability at 1 mM by MTT assay; assay type: cell-based; details: human, hek293, 1000 µM; TDE = time-dependent effect
HEK293 [8] = test: Cytotoxicity against mock transfected HEK293 cells assessed as decrease in cell viability by measuring intracellular ATP content at 1 mM by CellTiter-Glo luminescent assay; assay type: cell-based; details: human, hek293, 1000 µM; TDE = time-dependent effect
Method in brief: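 Mock-transfected HEK293 cells seeded at 2 x 10^4 cells/well in DMEM with 0.5% FBS, drug added at once and incubated 6, 12 or 24 h. Viability read either by WST-8 (CCK-8) formazan absorbance at 450 nm or by intracellular ATP luminescence (CellTiter-Glo), as percent of control cells; mean ± SD of triplicates. Final DMSO ≤0.1%.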

Hepatocyte [9] = test: Cytotoxicity against human hepatocytes assessed as decrease in cell viability by measuring intracellular ATP content at 1 mM measured at 6 hrs by CellTiter-Glo luminescent assay in presence of acyl glucuronidation inhibitor (-)-borneol; assay type: cell-based; details: 1000 µM; method in brief: as §2
Hepatocyte [10] = test: Cytotoxicity against human hepatocytes assessed as decrease in cell viability at 1 mM measured at 6 hrs […] in presence of acyl glucuronidation inhibitor (-)-borneol; assay type: cell-based; details: 1000 µM
Hepatocyte [11] = test: Cellular uptake in human hepatocytes at 1 mM measured at 6 hrs by LC-MS/MS analysis in presence of acyl glucuronidation inhibitor (-)-borneol; assay type: ADME, cell-based; details: 1000 µM
Method in brief: (§4)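 Cryopreserved pooled human hepatocytes on collagen-coated wells, 2 × 10^5 cells/well in HCM medium with 0.5% FBS, preincubated 30 min with or without 1 mM (-)-borneol, then drug for 6 h; DMSO ≤0.2% final. Parent drug in cell fraction measured by LC-MS/MS after methanol/acetic acid extraction. Mean ± SD of triplicates.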

Hepatocyte [12] = test: Cellular uptake in human hepatocytes at 1 mM measured at 6 hrs by LC-MS/MS analysis in absence of acyl glucuronidation inhibitor (-)-borneol; assay type: ADME, cell-based; details: 1000 µM; method in brief: as §4
HEK293 [13] = test: Genotoxicity in HEK293 cells expressing UGT1A3 assessed as DNA strand breaks at 1 mM after 24 hrs by comet assay; assay type: toxicity, cell-based; details: human, hek293, 24 h, 1000 µM
Method in brief: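 Alkaline comet assay: HEK/UGT1A3 cells seeded 24 h before, treated 24 h in DMEM with 0.5% FBS (vehicle 0.1% DMSO; MMS 0.1 mM positive control). Cells embedded in LMP agarose, lysed 1 h at 4°C at pH 10, unwound 30 min in NaOH/EDTA, electrophoresed 300 mA 20 min, ethidium-stained; tail moment scored on 150-180 comets over >3 experiments, median (IQR).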

HEK293 [14] = test: Cytotoxicity against HEK293 cells expressing UGT1A3 assessed as decrease in cell viability at 1 mM by MTT assay; assay type: ADME, cell-based; details: human, hek293, 1000 µM; TDE = time-dependent effect
HEK293 [15] = test: Cytotoxicity against HEK293 cells expressing UGT1A3 assessed as decrease in cell viability by measuring intracellular ATP content at 1 mM by CellTiter-Glo luminescent assay; assay type: ADME, cell-based; details: human, hek293, 1000 µM; TDE = time-dependent effect; method in brief: as §3
HEK293 [16] = test: Cytotoxicity against HEK293 cells expressing UGT assessed as LDH leakage at 1 mM after 6 to 24 hrs by spectrophotometric analysis relative to total cell LDH level; assay type: ADME, cell-based; details: human, hek293, 1000 µM
Method in brief: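 Stable UGT-expressing or mock HEK293 lines in DMEM with 0.5% FBS, 2 x 10^4 cells/well, drug for 6, 12 or 24 h. LDH released into medium read at 490 nm (690 nm reference); percentage calculated against maximum release from control cells lysed with 1% Triton X-100.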

HEK293 [17] = test: Cytotoxicity against HEK293 cells expressing UGT1A4 assessed as decrease in cell viability at 0.1 mM measured at 24 hrs […]; assay type: ADME, cell-based; details: human, hek293, 24 h, 100 µM
HEK293 [18] = test: Cytotoxicity against HEK293 cells expressing UGT assessed as decrease in cell viability at 0.1 mM measured up to 72 hrs by MTT assay; assay type: ADME, cell-based; details: human, hek293, 72 h, 100 µM; method in brief: as §1
HEK293 [19] = test: Cytotoxicity against HEK293 cells expressing UGT1A3 assessed as decrease in cell viability at 0.1 mM measured at 24 hrs by MTT assay; assay type: ADME, cell-based; details: human, hek293, 24 h, 100 µM

Cc1ccc(C)c(OCCCC(C)(C)C(=O)O)c1 [GEMFIBROZIL]
Activity (HEK293 [1]): Non-toxic
Activity (HEK293 [2]): Non-toxic
Activity (HEK293 [3]): Non-toxic

CC(=O)Oc1ccccc1C(=O)O [ASPIRIN]
Activity (HEK293 [3]): Non-toxic

COc1ccc2cc([C@H](C)C(=O)O)ccc2c1 [NAPROXEN]
Activity (Hepatocyte [4]): Toxic
Activity (HEK293 [5]): tde
Activity (HEK293 [6]): tde
Activity (HEK293 [7]): tde
Activity (HEK293 [8]): tde
Activity (HEK293 [2]): Non-toxic
Activity (Hepatocyte [9]): Toxic
Activity (Hepatocyte [10]): Toxic
Drug uptake (Hepatocyte [11]): Active
Drug uptake (Hepatocyte [12]): Active
Activity (HEK293 [13]): Non-toxic
Activity (HEK293 [14]): tde
Activity (HEK293 [15]): tde
Activity (HEK293 [16]): < 5.4%

COc1ccc2c(c1)c(CC(=O)O)c(C)n2C(=O)c1ccc(Cl)cc1 [INDOMETHACIN]
Activity (HEK293 [3]): Non-toxic

O=C(O)c1ccccc1O [SALICYLIC ACID]
Activity (HEK293 [1]): Non-toxic
Activity (HEK293 [2]): Non-toxic
Activity (HEK293 [3]): Non-toxic

Cc1cccc(Nc2ccccc2C(=O)O)c1C [MEFENAMIC ACID]
Activity (HEK293 [3]): Non-toxic

Cc1cc(CC(=O)O)n(C)c1C(=O)c1ccc(Cl)cc1 [ZOMEPIRAC]
Activity (HEK293 [17]): Non-toxic
Activity (HEK293 [18]): Non-toxic
Activity (HEK293 [19]): Non-toxic

CC(C)(Oc1ccc(CCNC(=O)c2ccc(Cl)cc2)cc1)C(=O)O [BEZAFIBRATE]
Activity (HEK293 [3]): Non-toxic

CCCN(CCC)S(=O)(=O)c1ccc(C(=O)O)cc1 [PROBENECID]
Activity (HEK293 [3]): Non-toxic
